Laboratory results from publication PMC11223518 (Science signaling, 2024).

Columns and labels:
TrkB signaling = conditions: cited from earlier work
[1] = system: primary murine hippocampal neurons; experiment: Dendritic spine density; format: cell-based, mouse; conditions: K252a 200 nM or LY294002 1 μM, Syn3 0.2 μM, BDNF 25 ng/mL 24 hours; n = 15 neurons
[2] = system: Akt, GSK3α/β, S6K, S6 phosphorylation in primary murine hippocampal neurons; format: cell-based, mouse; conditions: K252a 200 nM or LY294002 1 μM for 1 hour, then Syn3 0.2 μM, BDNF 25 ng/mL 20 min; n = 5
[3] = system: primary murine hippocampal neurons; experiment: PSD-95 puncta formation in vitro; format: cell-based, mouse; conditions: for effect of inhibitor on the effects of Syn3 (PSD-95 puncta): K252a 200 nM or LY294002 1 μM for 1 hour; for effect of inhibitor on the effects of Syn3 (PSD-95 puncta) / BDNF+Syn3–induced PSD-95 puncta formation with inhibitor: then Syn3 0.2 μM, BDNF 25 ng/mL 24 hours; for BDNF+Syn3–induced PSD-95 puncta formation with inhibitor: K252a 200 nM or LY294002 1 μM, n = 20 neurons
Procedure, shortened: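 Primary murine hippocampal neurons were pretreated with test compound (0.2 µM) for 20 min, some first with K252a (200 nM) or LY294002 (1 µM) for 1 hour, then given BDNF for 24 hours. Cells were fixed in 4% paraformaldehyde for 15 min and blocked in 0.3% Triton X-100/5% goat serum. Primary antibody ran overnight at 4°C, secondary 2 hours at room temperature. Puncta were counted per 10-µm second-order dendrite 35–45 µm from the soma.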

[4] = system: primary murine hippocampal neurons; experiment: Synaptic density; format: cell-based, mouse; conditions: K252a 200 nM or LY294002 1 μM, Syn3 0.2 μM, BDNF 25 ng/mL 24 hours; n = 20 neurons
[5] = system: C57BL/6J mice, corticosterone model of depression; experiment: Tail suspension test, corticosterone model; format: in vivo, mouse; conditions: corticosterone 20 mg/kg s.c. daily for 21 days
Procedure, shortened: (§1)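 C57BL/6J mice, 4–5 weeks old, equal numbers male and female. Corticosterone emulsified in propylene glycol given s.c. daily between 10:00 and 12:00 for 21 days; controls got vehicle. Test compound then given i.p. (1 or 10 mg/kg; in one series 1 mg/kg with testing 12 hours later, n = 9 per group). Mice acclimated to the testing room for 30 min.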

[6] = system: C57BL/6J mice, corticosterone model of depression; experiment: Forced swim test, corticosterone model; format: in vivo, mouse; conditions: corticosterone 20 mg/kg s.c. daily for 21 days
Procedure, shortened: as §1

[7] = system: C57BL/6J mice, corticosterone model of depression; experiment: Sucrose preference test, corticosterone model; format: in vivo, mouse; conditions: corticosterone 20 mg/kg s.c. daily for 21 days
Procedure, shortened: as §1

[8] = system: autophagy, BDNF-mTOR signaling pathway; conditions: through the BDNF-mTOR signaling pathway; cited from earlier work
[9] = system: patients with conventional, treatment-resistant depression; conditions: single infusion of sub-anesthetic dose; cited from earlier work
[10] = system: insulin receptor signaling; experiment: Insulin-induced Akt-S6K signaling in primary hippocampal neurons; format: cell-based, mouse; conditions: insulin 1 μg/mL, 20 min
Procedure, shortened: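 Primary murine hippocampal neurons were pre-treated 20 min with test compound (0.2 µM) or vehicle, then with insulin (1 μg/mL) for 20 min. Cells were lysed in ice-cold RIPA for 30 min and centrifuged. Equal protein was run on SDS-PAGE and blotted to PVDF, blocked in 5% milk/TBS-T, then probed overnight at 4°C with primary antibodies and HRP secondaries. Data are mean ± SD.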

[11] = system: platelet-derived growth factor (PDGF) receptor signaling; experiment: PDGF-induced Akt-S6K signaling in primary hippocampal neurons; format: cell-based, mouse; conditions: PDGF-BB 25 ng/mL, 20 min
[12] = system: primary murine hippocampal neurons; experiment: Sholl analysis of dendritic complexity/neurite outgrowth; format: cell-based, mouse; conditions: BDNF 25 ng/mL, 24h; n = 26 neurons

O=c1cc(-c2ccccc2)oc2c(O)c(O)ccc12 [7,8-DHF, 7,8-dihydroxyflavone]
TrkB signaling and antidepressant responses (TrkB signaling): stimulates TrkB signaling and promotes rapid antidepressant responses

COC(=O)[C@@]1(O)C[C@H]2O[C@]1(C)n1c3ccccc3c3c4c(c5c6ccccc6n2c5c31)C(=O)NC4 [K252a]
density of dendritic spines, BDNF + Syn3 with inhibitor [1]: reversed
BDNF plus Syn3 stimulation of Akt and S6K phosphorylation with inhibitor [2]: blocked
effect of inhibitor on the effects of Syn3 (PSD-95 puncta) [3]: blocked the effects of Syn3
BDNF+Syn3–induced PSD-95 puncta formation with inhibitor [3]: reversed
effect of Syn3 on synaptic density with inhibitor [4]: blocked the effect of Syn3 on synaptic density

O=c1cc(N2CCOCC2)oc2c(-c3ccccc3)cccc12 [LY294002]
density of dendritic spines, BDNF + Syn3 with inhibitor [1]: reversed
BDNF plus Syn3 stimulation of Akt and S6K phosphorylation with inhibitor [2]: blocked
effect of inhibitor on the effects of Syn3 (PSD-95 puncta) [3]: blocked the effects of Syn3
BDNF+Syn3–induced PSD-95 puncta formation with inhibitor [3]: reversed
effect of Syn3 on synaptic density with inhibitor [4]: blocked the effect of Syn3 on synaptic density

C[C@]12C[C@H](O)[C@H]3[C@@H](CCC4=CC(=O)CC[C@@]43C)[C@@H]1CC[C@@H]2C(=O)CO [corticosterone]
immobility time (effect of inducer), tail suspension test [5]: increased immobility time
immobility time (effect of inducer), forced swim test [6]: increased immobility time
sucrose intake (effect of inducer) [7]: decreased sucrose intake

CN[C@]1(c2ccccc2Cl)CCCCC1=O [esketamine]
autophagy [8]: acts to inhibit autophagy

CNC1(c2ccccc2Cl)CCCCC1=O (centres unmarked) [ketamine]
antidepressant effects in patients [9]: produces rapid antidepressant effects in patients with conventional, treatment-resistant depression

insulin: recombinant insulin
Akt and S6K phosphorylation [10]: increased Akt and S6K phosphorylation

B1: PDGF: recombinant platelet-derived growth factor (protein, UniProt P01127 82-190, looked up)
Platelet-derived growth …: SLGSLTIAEPAMIAECKTRTEVFEISRRLIDRTNANFLVWPPCVEVQRCSGCCNNRNVQCRPTQVQLRPVQVRKIEIVRKKPIFKKATVTLEDHLACKCETVAAARPVT
Akt and S6K phosphorylation [11]: increased Akt and S6K phosphorylation

B2: brain-derived neurotrophic factor (protein, UniProt P23560 19-247, looked up)
Neurotrophic factor BDNF …: APMKEANIRGQGGLAYPGVRTHGTLESVNGPKAGSRGLTSLADTFEHVIEELLDEDQKVRPNEENNKDADLYTSRVMLSSQVPLEPPLLFLLEEYKNYLDAANMSMRVRRHSDPARRGELSVCDSISEWVTAADKKTAVDMSGGTVTVLEKVPVSKGQLKQYFYETKCNPMGYTKEGCRGIDKRHWNSQCRTTQSYVRALTMDSKKRIGWRFIRIDTSCVCTLTIKRGR
number of PSD-95 puncta ([3]; BDNF 25 ng/mL, 24h): increased the number of PSD-95 puncta
dendritic complexity and number of neurite crossings [12]: significantly enhanced dendritic complexity and the number of neurite crossings
